We go through 45 compounds from ChEMBL document CHEMBL3861994, “1,2,3-Triazole-based inhibitors of Porphyromonas gingivalis adherence to oral streptococci and biofilm formation” (Bioorg Med Chem, 2016).

A short description of data set [1]: Inhibition of Porphyromonas gingivalis ATCC 33277 MFA interaction with Streptococcus gordonii DL1(1) antigen 1/2 assessed as inhibition of 5(6)-carboxyfluorescein N-hydroxysuccinimide ester-labeled Porphyromonas gingivalis ATCC 33277 cell adhesion to hexidium iodide-labeled Streptococcus gordonii DL1(1) by measuring inhibition of biofilm formation preincubated with Porphyromonas gingivalis ATCC 33277 for 30 mins followed by addition to Streptococcus gordonii DL1(1) culture measured after 22 hrs by laser scanning confocal microscopy. It counts as cell-based. The procedure, abridged: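 Hexidium iodide-labelled S. gordonii (OD600 0.8 in PBS, pH 7.2) was bound to coverslips for 24 h, anaerobic, 37 °C. Carboxyfluorescein-labelled P. gingivalis (OD600 0.4) was preincubated 30 min at room temperature with compound (0–60 μM final, from 1000X DMSO stock), added, then incubated 22 h anaerobically. After fixation, confocal z-stacks (488/552 nm) were taken. IC50 is 50% reduction of the green/red fluorescence ratio; triplicates, three independent experiments.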

Data set [2] deals with Streptococcus gordonii. Put plainly: Growth inhibition of Streptococcus gordonii at 60 uM measured after 24 hrs. Particulars: read-out: GI.
The nature of data set [3]: Cytotoxicity against gingival epithelial cells (unknown origin). The settings on record: epithelial cell. It counts as toxicity, cell-based.
Data set [4] concerns Porphyromonas gingivalis. Put plainly: Growth inhibition of Porphyromonas gingivalis at 60 uM measured after 24 hrs.
Data set [5] relates to Streptococcus gordonii. Put plainly: Growth inhibition of Streptococcus gordonii at 40 uM measured after 24 hrs. The settings on record: read-out: GI.
Data set [6] relates to Porphyromonas gingivalis. Put plainly: Growth inhibition of Porphyromonas gingivalis at 40 uM measured after 24 hrs.

As to `COc1ccccc1-c1cn(Cc2nc(-c3ccc(Cl)cc3)c(-c3ccc(Cl)cc3)o2)nn1`, in data set [1], the IC50 came out at 56.8 µM. The inhibition at 60 µM in data set [2] was 6.6%. Further, in data set [3], the Activity entry was “Toxic”. Besides, the “growth inhibition (GI)” value in data set [4] was -19.6%.
In the same order, the values of `COc1ccccc1-c1cn(Cc2nc(-c3ccc(Br)cc3)c(-c3ccc(Br)cc3)o2)nn1` are 43 µM, 11.1%, “Toxic” and -12.4%.
In the case of `FC(F)(F)c1cc(-c2cn(Cc3nc(-c4ccccc4)c(-c4ccccc4)o3)nn2)cc(C(F)(F)F)c1`, in data set [1], the IC50 was over 60 µM. For the same compound, in data set [3], the Activity result was “Toxic”.
In the case of `c1ccc(-c2nc(Cn3cc(-c4cccnc4)nn3)oc2-c2ccccc2)cc1`, the IC50 in data set [1] was over 60 µM. Also, in data set [3], the Activity result was “Toxic”.
In the same order, the values of `Brc1ccc(-c2nc(Cn3cc(-c4cccnc4)nn3)oc2-c2ccc(Br)cc2)cc1` are 50.9 µM and “Toxic”.
As to `COc1ccc2cc(-c3cn(Cc4nc(-c5ccc(Cl)cc5)c(-c5ccc(Cl)cc5)o4)nn3)ccc2c1`, the IC50 in data set [1] amounted to 5.3 µM. Also, the inhibition at 60 µM in data set [2] was -3.8%. For the same compound, the Activity entry in data set [3] is reported as “Toxic”. Moreover, the “growth inhibition (GI)” value in data set [4] was found to be 0.3%.
For the compound `Clc1ccc(-c2nc(-c3ccc(-n4cc(-c5cccnc5)nn4)cc3)oc2-c2ccc(Cl)cc2)cc1`, in data set [1], the IC50 worked out at 40.9 µM. In data set [3], the Activity entry was “Toxic”.
In the same order, the values of `Clc1ccc(-c2nc(Cn3cc(-c4cccnc4)nn3)oc2-c2ccc(Cl)cc2)cc1` are over 60 µM and “Toxic”.
Regarding `FC(F)(F)c1ccccc1-c1cn(-c2ccc(-c3nc(-c4ccc(Cl)cc4)c(-c4ccc(Cl)cc4)o3)cc2)nn1`, the 50% inhibitory concentration (IC50) in data set [1] is 25.1 µM. Further, in data set [3], the Activity entry is on record as “Toxic”.
For the compound `COc1ccc(-c2nc(-c3cccc(-n4cc(-c5ccc(Oc6ccccc6)cc5)nn4)c3)oc2-c2ccc(OC)cc2)cc1`, the IC50 in data set [1] is over 60 µM. Moreover, the Activity result in data set [3] is “Toxic”.
With `COc1ccccc1-c1cn(-c2ccc(-c3nc(-c4ccc(Cl)cc4)c(-c4ccc(Cl)cc4)o3)cc2)nn1`, in data set [1], the half-inhibitory concentration (IC50) came to 37.3 µM. Further, in data set [3], the Activity result is recorded as “Toxic”.
As for `Fc1ccc(-c2cn(Cc3nc(-c4ccccc4)c(-c4ccccc4)o3)nn2)cc1`, the IC50 in data set [1] was over 60 µM. For the same compound, in data set [3], the Activity entry is “Toxic”.
Turning to `CCCCCc1ccc(-c2cn(-c3cccc(-c4nc(-c5ccc(OC)cc5)c(-c5ccc(OC)cc5)o4)c3)nn2)cc1`, the IC50 in data set [1] is over 60 µM. Also, the Activity entry in data set [3] is reported as “Toxic”.
For `COc1ccc(-c2nc(-c3cccc(-n4cc(-c5cccc(F)c5)nn4)c3)oc2-c2ccc(OC)cc2)cc1`, the inhibition at 40 µM in data set [5] is -9.1%. The IC50 in data set [1] came to 5.9 µM. For the same compound, the “growth inhibition (GI)” value in data set [6] was -2.6%. In data set [3], the Activity entry is listed as “Toxic”.
With `COc1ccc(-c2nc(-c3cccc(-n4cc(-c5ccccc5C(F)(F)F)nn4)c3)oc2-c2ccc(OC)cc2)cc1`, in data set [5], the inhibition at 40 µM was -9.7%. The half-maximal inhibitory concentration (IC50) in data set [1] is 27 µM. Also, the “growth inhibition (GI)” value in data set [6] is -1.6%. In addition, the Activity result in data set [3] is “Toxic”.
Take `Fc1cccc(-c2cn(Cc3nc(-c4ccc(Br)cc4)c(-c4ccc(Br)cc4)o3)nn2)c1`: the IC50 in data set [1] was over 60 µM. In addition, in data set [3], the Activity result was “Toxic”.
On the same counts, the results for `c1ccc(Oc2ccc(-c3cn(Cc4nc(-c5ccccc5)c(-c5ccccc5)o4)nn3)cc2)cc1` are over 60 µM and “Toxic”.
With `FC(F)(F)c1ccccc1-c1cn(Cc2nc(-c3ccc(Cl)cc3)c(-c3ccc(Cl)cc3)o2)nn1`, the concentration for half-maximal inhibition (IC50) in data set [1] worked out at 56.7 µM. In addition, the Activity entry in data set [3] is “Toxic”.
On to `COc1ccc(-c2nc(-c3cccc(-n4cc(-c5cccnc5)nn4)c3)oc2-c2ccc(OC)cc2)cc1`, for which the IC50 in data set [1] was found to be 57.7 µM. Also, the Activity result in data set [3] was “Toxic”.
For the compound `CCCCCc1ccc(-c2cn(Cc3nc(-c4ccccc4)c(-c4ccccc4)o3)nn2)cc1`, in data set [1], the IC50 was 35.5 µM. In data set [2], the inhibition at 60 µM is 6.6%. The Activity entry in data set [3] was “Toxic”. Further, the “growth inhibition (GI)” value in data set [4] is reported as -14.5%.
Regarding `COc1ccc2cc(-c3cn(Cc4nc(-c5ccccc5)c(-c5ccccc5)o4)nn3)ccc2c1`, the half-maximal inhibitory concentration (IC50) in data set [1] was over 60 µM. Moreover, the Activity entry in data set [3] is reported as “Toxic”.
In the same order, the values of `COc1ccc(-c2nc(-c3cccc(-n4cc(-c5cc(C(F)(F)F)cc(C(F)(F)F)c5)nn4)c3)oc2-c2ccc(OC)cc2)cc1` are 47.4 µM and “Toxic”.
With `Cc1ccccc1-c1cn(Cc2nc(-c3ccccc3)c(-c3ccccc3)o2)nn1`, the 50% inhibitory concentration (IC50) in data set [1] is over 56.3 µM. Moreover, the Activity result in data set [3] is “Toxic”.
As to `Fc1ccc(-c2nc(-c3ccc(-n4cc(-c5cccc(F)c5)nn4)cc3)oc2-c2ccc(F)cc2)cc1`, in data set [1], the half-inhibitory concentration (IC50) turned out to be 51.5 µM. The Activity result in data set [3] is recorded as “Toxic”.
As to `FC(F)(F)c1ccccc1-c1cn(Cc2nc(-c3ccccc3)c(-c3ccccc3)o2)nn1`, in data set [1], the IC50 is over 60 µM. Also, the Activity result in data set [3] is “Toxic”.
As for `FC(F)(F)c1ccccc1-c1cn(Cc2nc(-c3ccc(Br)cc3)c(-c3ccc(Br)cc3)o2)nn1`, the IC50 in data set [1] was over 60 µM. For the same compound, the Activity result in data set [3] is “Toxic”.
For `Fc1cccc(-c2cn(-c3ccc(-c4nc(-c5ccc(Cl)cc5)c(-c5ccc(Cl)cc5)o4)cc3)nn2)c1`, in data set [1], the IC50 turned out to be 15.7 µM. Further, the Activity result in data set [3] is “Toxic”.
For the compound `COc1ccccc1-c1cn(Cc2nc(-c3ccc(F)cc3)c(-c3ccc(F)cc3)o2)nn1`, the half-inhibitory concentration (IC50) in data set [1] was over 60 µM. Besides, the Activity entry in data set [3] is given as “Toxic”.
For `Fc1cccc(-c2cn(Cc3nc(-c4ccccc4)c(-c4ccccc4)o3)nn2)c1`, the IC50 in data set [1] was over 60 µM. Moreover, the Activity entry in data set [3] is “Toxic”.
Consider `COc1ccc(-c2nc(-c3cccc(-n4cc(-c5ccc(F)cc5)nn4)c3)oc2-c2ccc(OC)cc2)cc1`, for which the inhibition at 40 µM in data set [5] was -22.1%. In data set [1], the half-maximal inhibitory concentration (IC50) was 53 µM. For the same compound, in data set [6], the “growth inhibition (GI)” value is recorded as -14.6%. The Activity result in data set [3] is recorded as “Toxic”.
As for `COc1ccc2cc(-c3cn(-c4ccc(-c5nc(-c6ccc(Cl)cc6)c(-c6ccc(Cl)cc6)o5)cc4)nn3)ccc2c1`, the IC50 in data set [1] is 32.4 µM. In data set [3], the Activity entry is “Toxic”.
For the compound `Brc1ccc(-c2nc(-c3cccc(-n4cc(-c5cccnc5)nn4)c3)oc2-c2ccc(Br)cc2)cc1`, in data set [1], the 50% inhibitory concentration (IC50) stood at 31 µM. For the same compound, the Activity result in data set [3] was “Toxic”.
As for `Fc1ccc(-c2nc(Cn3cc(-c4cccc(F)c4)nn3)oc2-c2ccc(F)cc2)cc1`, the IC50 in data set [1] was over 60 µM. Besides, the Activity result in data set [3] is reported as “Toxic”.
For `COc1ccc2cc(-c3cn(Cc4nc(-c5ccc(Br)cc5)c(-c5ccc(Br)cc5)o4)nn3)ccc2c1`, the concentration for half-maximal inhibition (IC50) in data set [1] is 33.4 µM. Besides, in data set [2], the inhibition at 60 µM is -8.6%. Also, the Activity entry in data set [3] is recorded as “Toxic”. Also, the “growth inhibition (GI)” value in data set [4] is on record as -9.9%.
For the compound `COc1ccc2cc(-c3cn(Cc4nc(-c5ccc(F)cc5)c(-c5ccc(F)cc5)o4)nn3)ccc2c1`, the IC50 in data set [1] worked out at 29.3 µM. For the same compound, the inhibition at 60 µM in data set [2] was 0.2%. The Activity result in data set [3] is recorded as “Toxic”. The “growth inhibition (GI)” value in data set [4] was -3.3%.
As to `COc1ccc(-c2nc(-c3cccc(-n4cc(-c5ccccc5OC)nn4)c3)oc2-c2ccc(OC)cc2)cc1`, the inhibition at 40 µM in data set [5] turned out to be 0.8%. Also, the IC50 in data set [1] was determined as 15.4 µM. Besides, the “growth inhibition (GI)” value in data set [6] is on record as -6.2%. Further, the Activity entry in data set [3] is “Toxic”.
`Fc1ccc(-c2nc(Cn3cc(-c4cccnc4)nn3)oc2-c2ccc(F)cc2)cc1`: in data set [1], the IC50 was determined as 59.8 µM. For the same compound, in data set [3], the Activity entry is given as “Toxic”.
Consider `CC(C)CCNc1nc(NCCC(C)C)nc(-c2cn(Cc3nc(-c4ccccc4)c(-c4ccccc4)o3)nn2)n1`, for which the IC50 in data set [1] stood at 36.9 µM. Also, the inhibition at 60 µM in data set [2] stood at 6.8%. Moreover, in data set [3], the Activity entry is recorded as “Toxic”. Besides, the “growth inhibition (GI)” value in data set [4] is 72.8%.
In the case of `Fc1ccc(-c2nc(-c3ccc(-n4cc(-c5ccccc5C(F)(F)F)nn4)cc3)oc2-c2ccc(F)cc2)cc1`, in data set [5], the inhibition at 40 µM was -11%. The half-maximal inhibitory concentration (IC50) in data set [1] was found to be 12.8 µM. Besides, the “growth inhibition (GI)” value in data set [6] is on record as 0.1%. For the same compound, in data set [3], the Activity result is “Toxic”.
`Fc1ccc(-c2nc(-c3ccc(-n4cc(-c5cccnc5)nn4)cc3)oc2-c2ccc(F)cc2)cc1`: the 50% inhibitory concentration (IC50) in data set [1] was 25.6 µM. In addition, the Activity entry in data set [3] is “Toxic”.
Consider `COc1ccccc1-c1cn(Cc2nc(-c3ccccc3)c(-c3ccccc3)o2)nn1`, for which, in data set [1], the 50% inhibitory concentration (IC50) was over 60 µM. Moreover, the Activity entry in data set [3] is “Toxic”.
On the same counts, the results for `Fc1cccc(-c2cn(Cc3nc(-c4ccc(Cl)cc4)c(-c4ccc(Cl)cc4)o3)nn2)c1` are over 60 µM and “Toxic”.
Turning to `Fc1ccc(-c2nc(Cn3cc(-c4ccccc4C(F)(F)F)nn3)oc2-c2ccc(F)cc2)cc1`, in data set [1], the IC50 is over 60 µM. Moreover, in data set [3], the Activity result is on record as “Toxic”.
On the same counts, the results for `COc1ccc2cc(-c3cn(-c4ccc(-c5nc(-c6ccc(F)cc6)c(-c6ccc(F)cc6)o5)cc4)nn3)ccc2c1` are 52.2 µM and “Toxic”.
On the same counts, the results for `COc1ccc2cc(-c3cn(-c4cccc(-c5nc(-c6ccc(Br)cc6)c(-c6ccc(Br)cc6)o5)c4)nn3)ccc2c1` are 20.3 µM and “Toxic”.
